# Measurements from ChEMBL document CHEMBL1629526, “4-[1-(Substituted aryl/alkyl carbonyl)-benzoimidazol-2-yl]-benzenesulfonic acids: synthesis, antimicrobial activity, QSAR studies, and antiviral evaluation” (Eur J Med Chem, 2010).
# How the values were obtained:
# Staphylococcus aureus = test: Antimicrobial activity against Staphylococcus aureus after 24 hrs by tube dilution method; assay type: functional
# Bacillus subtilis = test: Antimicrobial activity against Bacillus subtilis after 24 hrs by tube dilution method; assay type: functional
# In short: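 Serial dilutions in double-strength nutrient broth (I.P.) with ciprofloxacin as reference, tube dilution, incubated 37 °C for 24 h. MIC is the lowest concentration that inhibited growth.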
# Escherichia coli = test: Antimicrobial activity against Escherichia coli after 24 hrs by tube dilution method; assay type: functional
# Candida albicans = test: Antimicrobial activity against Candida albicans after 48 hrs by tube dilution method; assay type: functional
# Aspergillus niger = test: Antimicrobial activity against Aspergillus niger after 7 days by tube dilution method; assay type: functional; settings: 168 h
# [1] = Cytotoxicity against cat CRFK cells assessed as cell viability by MTS assay; assay type: cell-based, Felis catus; settings: crfk
# In short: (§1)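 Uninfected cultures were run in parallel with the antiviral assays. Viability was read by colorimetric formazan MTS assay.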
# Felid alphaherpesvirus 1 = test: Antiviral activity against Feline herpesvirus 1 infected in cat CRFK cells assessed as inhibition of virus induced cytopathicity after 2 to 4 days by MTS assay; assay type: functional, organism-based; settings: Felid alphaherpesvirus 1, CRFK
# Feline coronavirus = test: Antiviral activity against Feline coronavirus infected in cat CRFK cells assessed as inhibition of virus induced cytopathicity after 2 to 4 days by MTS assay; assay type: functional, organism-based; settings: Alphacoronavirus 1, CRFK
# [2] = Cytotoxicity against human HEL cells assessed as altered cell morphology; assay type: cell-based
# In short: (§2)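 Uninfected cell cultures run alongside the antiviral assays, exposed to serial compound dilutions and incubated at 37 °C for 2–4 days. Toxicity was scored microscopically and reported as the minimum cytotoxic concentration (MCC), the lowest concentration causing a detectable change in normal cell morphology.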
# Human alphaherpesvirus 1 [3] = test: Antiviral activity against Herpes simplex virus 1 KOS infected in HEL cells assessed as inhibition of virus induced cytopathicity after 2 to 4 days by MTS assay; assay type: functional, organism-based; settings: Human alphaherpesvirus 1, KOS
# Human alphaherpesvirus 2 = test: Antiviral activity against Herpes simplex virus 2 G infected in HEL cells assessed as inhibition of virus induced cytopathicity after 2 to 4 days by MTS assay; assay type: functional, organism-based; settings: Human alphaherpesvirus 2, strain G
# Vaccinia virus = test: Antiviral activity against Vaccinia virus infected in HEL cells assessed as inhibition of virus induced cytopathicity after 2 to 4 days by MTS assay; assay type: functional, organism-based; settings: Orthopoxvirus vaccinia
# [4] = tested on: Vesicular stomatitis virus; test: Antiviral activity against Vesicular stomatitis virus infected in HEL cells assessed as inhibition of virus induced cytopathicity after 2 to 4 days by MTS assay; assay type: functional, organism-based
# Human alphaherpesvirus 1 [5] = test: Antiviral activity against thymidine kinase deficient acyclovir-resistant Herpes simplex virus 1 KOS infected in HEL cells assessed as inhibition of virus induced cytopathicity after 2 to 4 days by MTS assay; assay type: functional, organism-based; settings: Human alphaherpesvirus 1, KOS
# HeLa = test: Cytotoxicity against human HeLa cells assessed as cell viability by MTS assay; assay type: cell-based; settings: hela; in short: as §1
# [6] = Cytotoxicity against human HeLa cells assessed as altered cell morphology; assay type: cell-based; in short: as §2
# [7] = tested on: Vesicular stomatitis virus; test: Antiviral activity against Vesicular stomatitis virus infected in human HeLa cells assessed as inhibition of virus induced cytopathicity by visual scoring of CPE; assay type: functional, organism-based
# [8] = tested on: Vesicular stomatitis virus; test: Antiviral activity against Vesicular stomatitis virus infected in human HeLa cells assessed as inhibition of virus induced cytopathicity after 2 to 4 days by MTS assay; assay type: functional, organism-based
# Coxsackievirus B4 [9] = test: Antiviral activity against coxsackievirus B4 infected in human HeLa cells assessed as inhibition of virus induced cytopathicity by visual scoring of CPE; assay type: functional, organism-based; settings: Enterovirus B
# Coxsackievirus B4 [10] = test: Antiviral activity against coxsackievirus B4 infected in human HeLa cells assessed as inhibition of virus induced cytopathicity after 2 to 4 days by MTS assay; assay type: functional, organism-based; settings: Enterovirus B
# [11] = tested on: Respiratory syncytial virus; test: Antiviral activity against Respiratory syncytial virus infected in human HeLa cells assessed as inhibition of virus induced cytopathicity by visual scoring of CPE; assay type: functional, organism-based
# [12] = tested on: Respiratory syncytial virus; test: Antiviral activity against Respiratory syncytial virus infected in human HeLa cells assessed as inhibition of virus induced cytopathicity after 2 to 4 days by MTS assay; assay type: functional, organism-based
# MDCK = test: Cytotoxicity against MDCK cells assessed as cell viability by MTS assay; assay type: cell-based, Canis lupus familiaris; settings: dog, mdck; in short: as §1
# [13] = Cytotoxicity against MDCK cells assessed as altered cell morphology; assay type: cell-based, Canis lupus familiaris; settings: dog; in short: as §2
# Influenza A virus [14] = test: Antiviral activity against Influenza A H3N2 virus subtype infected in MDCK cells assessed as inhibition of virus induced cytopathicity by visual scoring of CPE; assay type: functional, organism-based
# Influenza A virus [15] = test: Antiviral activity against Influenza A H3N2 virus subtype infected in MDCK cells assessed as inhibition of virus induced cytopathicity after 2 to 4 days by MTS assay; assay type: functional, organism-based
# Influenza B virus [16] = test: Antiviral activity against Influenza B virus infected in MDCK cells assessed as inhibition of virus induced cytopathicity by visual scoring of CPE; assay type: functional, organism-based
# Influenza B virus [17] = test: Antiviral activity against Influenza B virus infected in MDCK cells assessed as inhibition of virus induced cytopathicity after 2 to 4 days by MTS assay; assay type: functional, organism-based
# [18] = Cytotoxicity against african green monkey Vero cells assessed as altered cell morphology; assay type: cell-based; settings: chlorocebus sabaeus; in short: as §2
# Human respirovirus 3 = test: Antiviral activity against parainfluenza-3 virus infected in african green monkey Vero cells assessed as inhibition of virus induced cytopathicity after 2 to 4 days by MTS assay; assay type: functional, organism-based; settings: Human respirovirus 3, Vero
# [19] = tested on: Mammalian orthoreovirus 1; test: Antiviral activity against Reovirus 1 virus infected in african green monkey Vero cells assessed as inhibition of virus induced cytopathicity after 2 to 4 days by MTS assay; assay type: functional, organism-based; settings: Mammalian orthoreovirus 1, Vero
# Sindbis virus = test: Antiviral activity against Sindbis virus infected in african green monkey Vero cells assessed as inhibition of virus induced cytopathicity after 2 to 4 days by MTS assay; assay type: functional, organism-based
# Coxsackievirus B4 [20] = test: Antiviral activity against Coxsackie virus B4 infected in african green monkey Vero cells assessed as inhibition of virus induced cytopathicity after 2 to 4 days by MTS assay; assay type: functional, organism-based; settings: Enterovirus B
# Punta Toro virus = test: Antiviral activity against Punta Toro virus infected in african green monkey Vero cells assessed as inhibition of virus induced cytopathicity after 2 to 4 days by MTS assay; assay type: functional, organism-based
SMILES,MBC (Staphylococcus aureus) [mg/L],MBC (Bacillus subtilis) [mg/L],MBC (Escherichia coli) [mg/L],MFC (Candida albicans) [mg/L],MFC (Aspergillus niger) [mg/L],CC50 [1] [mg/L],EC50 (Felid alphaherpesvirus 1) [mg/L],EC50 (Feline coronavirus) [mg/L],MCC [2] [µg/mL],EC50 (Human alphaherpesvirus 1 [3]) [mg/L],EC50 (Human alphaherpesvirus 2) [mg/L],EC50 (Vaccinia virus) [mg/L],EC50 [4] [mg/L],EC50 (Human alphaherpesvirus 1 [5]) [mg/L],CC50 (HeLa) [mg/L],MCC [6] [µg/mL],EC50 [7] [mg/L],EC50 [8] [mg/L],EC50 (Coxsackievirus B4 [9]) [mg/L],EC50 (Coxsackievirus B4 [10]) [mg/L],also measured
C/C=C/C(=O)n1c(-c2ccc(S(=O)(=O)O)cc2)nc2ccccc21,12.5,50,12.5,> 50,> 50,> 100,> 100,> 100,> 100,> 100,> 100,> 100,> 100,> 100,> 100,> 100,> 100,> 100,> 100,> 100,EC50 [11]: > 100 mg/L; EC50 [12]: > 100 mg/L; CC50 (MDCK): > 100 mg/L; MCC [13]: > 100 µg/mL; EC50 (Influenza A virus [14]): > 100 mg/L; EC50 (Influenza A virus [15]): > 100 mg/L; EC50 (Influenza B virus [16]): > 100 mg/L; EC50 (Influenza B virus [17]): > 100 mg/L; MCC [18]: > 100 µg/mL; EC50 (Human respirovirus 3): > 100 mg/L; EC50 [19]: > 100 mg/L; EC50 (Sindbis virus): > 100 mg/L; EC50 (Coxsackievirus B4 [20]): > 100 mg/L; EC50 (Punta Toro virus): > 100 mg/L
O=C(c1ccc(Cl)cc1)n1c(-c2ccc(S(=O)(=O)O)cc2)nc2ccccc21,25,> 50,1.56,> 50,> 50,> 100,> 100,> 100,> 100,> 100,> 100,> 100,> 100,> 100,> 100,> 100,> 100,> 100,> 100,> 100,EC50 [11]: > 100 mg/L; EC50 [12]: > 100 mg/L; CC50 (MDCK): > 100 mg/L; MCC [13]: > 100 µg/mL; EC50 (Influenza A virus [14]): > 100 mg/L; EC50 (Influenza A virus [15]): > 100 mg/L; EC50 (Influenza B virus [16]): > 100 mg/L; EC50 (Influenza B virus [17]): > 100 mg/L; MCC [18]: > 100 µg/mL; EC50 (Human respirovirus 3): > 100 mg/L; EC50 [19]: > 100 mg/L; EC50 (Sindbis virus): > 100 mg/L; EC50 (Coxsackievirus B4 [20]): > 100 mg/L; EC50 (Punta Toro virus): > 100 mg/L
Cc1ccc(S(=O)(=O)n2c(-c3ccc(S(=O)(=O)O)cc3)nc3ccccc32)cc1,6.25,12.5,12.5,50,> 50,> 100,> 100,> 100,> 100,> 100,> 100,> 100,> 100,> 100,> 100,> 100,> 100,> 100,> 100,> 100,EC50 [11]: > 100 mg/L; EC50 [12]: > 100 mg/L; CC50 (MDCK): > 100 mg/L; MCC [13]: > 100 µg/mL; EC50 (Influenza A virus [14]): > 100 mg/L; EC50 (Influenza A virus [15]): > 100 mg/L; EC50 (Influenza B virus [16]): > 100 mg/L; EC50 (Influenza B virus [17]): > 100 mg/L; MCC [18]: > 100 µg/mL; EC50 (Human respirovirus 3): > 100 mg/L; EC50 [19]: 100 mg/L; EC50 (Sindbis virus): > 250 mg/L; EC50 (Coxsackievirus B4 [20]): > 100 mg/L; EC50 (Punta Toro virus): > 100 mg/L
